SIAE primary: blocks human sialic acid acetylesterase | 370,000 compounds, 0.69% hits | Q9HAT2 | inhibition, % at 9.66 µM | AID 1053197 | SIAE FP-Rh probe binding, fluorescence polarization;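 active = inhibition above a cutoff: mean of compounds within the control limits plus 3 SD of those, cut at about 17% in these data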;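 also: 0% = plate median of compound wells and 100% = probe without SIAE protein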
PRMT1 inh: blocks human protein arginine methyltransferase 1; 370,000 compounds, 1.3% hits; recombinant PRMT1, activity-based probe fluorescence polarization; Q99873; inhibition, % at 2.79 µM;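 active = inhibition above about 21% made by adding two undisclosed values, limit read from the data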
Target sequence (Q99873 whole entry, looked up): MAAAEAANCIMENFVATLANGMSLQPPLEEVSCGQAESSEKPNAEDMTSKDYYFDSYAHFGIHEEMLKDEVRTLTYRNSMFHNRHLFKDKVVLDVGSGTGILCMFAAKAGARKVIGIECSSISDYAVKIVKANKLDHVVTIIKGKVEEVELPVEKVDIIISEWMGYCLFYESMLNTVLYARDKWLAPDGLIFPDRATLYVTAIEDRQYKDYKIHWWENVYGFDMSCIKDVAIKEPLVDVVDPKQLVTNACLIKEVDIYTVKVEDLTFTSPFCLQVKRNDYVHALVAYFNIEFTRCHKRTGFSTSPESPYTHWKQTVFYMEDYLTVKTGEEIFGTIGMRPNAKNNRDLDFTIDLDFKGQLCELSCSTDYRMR
ABHD4 inh: ABHD4 (mouse) inhibition, primary FP screen. inhibition, % at 8.92 µM. purified mABHD4, FP-Rh probe fluorescence polarization. Q8VD66. AID 720543. 370,000 compounds, 0.54% hits;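 active = inhibition exceeding the mean over every tested compound plus 3 SD, cut at about 30% in these data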;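 also: 0% = plate median of compound wells and 100% = S159A mutant with DMSO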
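Assay system: Wild-type mouse ABHD4 protein | Medium: HEPES pH 7.0 buffer, 150 mM NaCl, 0.01% Pluronic F-127 | Incubation: Enzyme–compound pre-incubation 45 min, then probe 60 min, both 25 °C | Technique: Fluorescence polarization with parallel and perpendicular emission, 525/598 nm | Evaluation: % inhibition of FP-Rh probe binding versus controls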
TCR CD3 inh: inhibitors of human TCR-CD3 interaction; 360,000 compounds, 0.37% hits; TAMRA-labeled TCR probe fluorescence, biochemical; inhibition, % at 9.4 µM; in the data active = inhibition above about 19%;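 also: recombinant mutant TCR 2C K166C tagged with TAMRA read by polarization; 0% = receptor in buffer alone and 100% = receptor with positive control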
HTRA1 inhibitor: HTRA1 (human) protease inhibition. recombinant HTRA1, FP-rhodamine activity-based probe, fluorescence polarization. Q92743. 340,000 compounds, 0.5% hits. inhibition, % at 5.96 µM; in the data active = inhibition above about 36%;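 also: 0% = enzyme with DMSO and 100% = wells lacking enzyme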
SIAE confirm: human SIAE inhibition, confirmation; shares compounds with SIAE primary; SIAE FP-Rh activity-based probe, fluorescence polarization; inhibition, % at 9.66 µM; 2,300 compounds, 13% hits;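 active = mean inhibition of the replicates above the hit cutoff set in the primary screen, cut at about 17% in these data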;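 also: 0% = SIAE with DMSO and probe and 100% = probe without SIAE; inhibitors lower polarization as more probe stays unbound to SIAE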
* marks the source's active call; other numbers are inactive results; / = no result shown. The list is not random: actives were taken first. Their share in the collection is about 2.5%.

SMILES	SIAE primary	PRMT1 inh	ABHD4 inh	TCR CD3 inh	HTRA1 inhibitor	SIAE confirm
CC1CC(C)(C)CC2(C1)NC(=O)N(CC(=O)N(C)Cc1nc3ccccc3c(=O)[nH]1)C2=O (centres undefined)	19*	1	5	9	-7	-3
CCN1/C(=C\C=C2\C(=O)N(C)C(=S)N2C)Sc2ccccc21	-32	21	-17	-16	-13	/
COc1ccc(-n2c(SCC(=O)N3CCCC3)nnc2-c2ccncc2)cc1	-7	-2	7	/	/	/
NCC(O)COCCC12CC3CC(CC(C3)C1)C2 (centres undefined)	-5	-2	2	6	3	/
COc1ccc(-c2n[nH]c(=S)n2/N=C/C=C\c2ccccc2OC)cc1	2	4	-2	0	-6	/
CCOC(=O)c1ccc(NC(=O)CSc2nnc(-c3cc(-c4ccccc4)n[nH]3)n2N)cc1	4	3	2	/	/	/
CS(=O)(=O)N1CCN(c2ccc(NC(=S)NC(=O)c3ccccc3[N+](=O)[O-])cc2)CC1	20*	-1	1	3	6	-1
O=C(O)CCCN1C(=O)C2C3CC(C2C1=O)C1C(c2ccccc2)c2sc(=O)[nH]c2SC31 (centres undefined)	6	12	-2	3	2	/
CCCCCCCCN1C(=O)[C@@H](CC(=O)NCCCOCCCC)C[C@@]2(C(=O)OC)C1=C[C@H](COCc1ccccc1)O[C@@H]2C	2	2	4	/	/	/
COC(=O)[C@]12C[C@H](CC(=O)NCC34CC5CC(CC(C5)C3)C4)C(=O)N(CCc3ccc(OC)c(OC)c3)C1=C[C@H](C(C)C)O[C@@H]2C1CC1	-2	6	2	/	/	/
COCc1cc(N2CCN(C(=O)OC(C)(C)C)C[C@@H]2C)ccc1N1CCS(=O)(=O)CC1	-3	-4	-4	4	/	/
CCOC(=O)CN1CC23C=CC(O2)C(C(=O)Nc2ccc(OC)cc2OC)C3C1=O (centres undefined)	-5	-4	2	5	8	/
CC1(C)CC2CC(C)(CN2S(=O)(=O)c2ccc(C(=O)Nc3ccc(Cl)c(S(=O)(=O)N4CCOCC4)c3)cc2)C1 (centres undefined)	-44	-3	-11	3	3	/
CC(C)C1Oc2ccccc2N(CC(=O)N2CCOCC2)C1=O (centres undefined)	27*	1	2	1	12	-5
CCOc1ccc(OCCOC(=O)CN(C)S(=O)(=O)c2ccc(NC(C)=O)cc2)cc1	20*	-4	2	1	-5	-5
COc1ccccc1Nc1nnc(SCC(=O)NC2CC2)s1	17*	2	5	1	8	2
CCOC(=O)CC[C@@H]1CC[C@]2(CCCN(C(=O)C(C)(C)C)C2)O1	-3	-4	4	/	/	/
O=C(N/N=C/c1ccc(O)cc1O)c1ccc(NC(=O)C2CCCCC2)cc1	26*	2	12	12	-18	3
CCn1ncc(/C=N\NC(=O)c2ccc3c(c2)c(C)c(C)n3Cc2ccccc2)c1C	38*	-1	-2	7	-33	-8
Cc1ccc(NC2=CC(=O)CC(C)(C)C2)cc1Cl	20*	-3	-1	4	4	0
COC(=O)[C@]12C[C@H](CC(=O)NCCC(C)C)C(=O)N(Cc3cccc4ccccc34)C1=C[C@H](C(C)(C)C)O[C@@H]2C	-3	3	-12	/	/	/
S=c1[nH]nc(-c2n[nH]c3c2CCC3)n1N=Cc1ccc(OCc2ccccc2)cc1	3	9	2	/	/	/
COC(=O)Oc1ccc(/C=N/NC(=O)CN(c2ccccc2Br)S(C)(=O)=O)cc1OC	22*	-2	-1	-1	8	15
Cc1ccc(C(=O)Nc2cccc(C(=O)N3CCOCC3)c2)cc1	26*	-1	1	10	-3	4
Cc1ccc(NC2=CC(=O)CC(c3ccco3)C2)c(N)c1 (centres undefined)	5	8	14	-8	7	/
SMILES	SIAE primary	PRMT1 inh	ABHD4 inh	TCR CD3 inh	HTRA1 inhibitor	SIAE confirm
CC1CCC2(CC1)CCC2NCc1ccc(Cl)cc1 (centres undefined)	4	-1	5	/	/	/
NNC(=O)c1sc2nc(N3CCOCC3)c3c(c2c1N)CCCC3	18*	-2	4	8	/	2
CCCCNC(=O)C[C@H]1C[C@@]2(C(=O)OC)C(=C[C@H](C3CCCC3)O[C@@H]2C)N(Cc2ccco2)C1=O	-1	-4	-5	/	/	/
CCN(CC)c1ccc(/C=N/N2CCN(Cc3ccccc3Cl)CC2)c(O)c1	22*	-5	3	2	0	4
CCOc1ccc(-c2c(=O)n(OCc3ccccn3)c3ccccc3[n+]2[O-])cc1	-2	0	4	5	0	/
CC1=C(C(=O)OC2CCCCC2)C(c2ccc(C)o2)C2=C(CCCC2=O)N1 (centres undefined)	4	3	-13	-8	-2	/
C[C@H](c1ccccc1)N1C[C@@H](COCc2ccccc2)Oc2cc(N3CC[C@@H](N(C)C)C3)ccc2S1(=O)=O	18*	-2	7	8	/	11
COCc1cc(N2CCN(C(=O)OC(C)(C)C)C[C@H]2C)ccc1N1CCS(=O)(=O)CC1	-2	2	-3	8	/	/
CCOc1ccc(-n2c(SCC(=O)Nc3ccc4c(c3)c3ccccc3n4CC)nnc2-c2cccnc2)cc1	-2	1	4	/	/	/
COc1ccc(CCC(=O)Nc2cccc(S(=O)(=O)N3CCOCC3)c2)cc1OC	-4	3	-12	2	1	/
O=C1C2CC=CCC2C(=O)N1c1ccc(NCCc2ccccc2F)c([N+](=O)[O-])c1 (centres undefined)	17*	-4	-1	6	-1	2
COC(=O)C1=C(C)N(Cc2cccc(C(F)(F)F)c2)C(=NCc2ccc3c(c2)OCO3)NC1c1cccc(C(F)(F)F)c1 (centres undefined)	2	0	25	-5	/	/
CN(CCn1ccnc1)C(=O)CC1C(=O)NCCN1Cc1ccccc1C(F)(F)F (centres undefined)	24*	-1	-1	5	-2	-1
O=C(N[C@@H]1C[C@@H]2O[C@@H](CO)CC[C@@H]2O[C@@H]1CCc1ccc(-c2ccccc2)cc1)c1cnccn1	-7	7	-12	/	/	/
COc1ccc(CN(C)C(=O)[C@@H](Cc2ccccc2)NC(=O)[C@H]2O[C@@H](n3ccc(N)nc3=O)[C@H](O)[C@@H]2O)cc1OC	48*	-2	-2	-5	/	53*
CC(C)OC(=O)CSc1nnc(-c2ccccn2)n1C	18*	-3	2	5	4	5
COc1cc2cc(C(=O)N/N=C/c3ccccc3Cl)[nH]c2cc1OC	27*	-3	16	2	10	5
Cc1cccc(-c2c3c(=O)n(C)c(=O)n(C)c3cn2CC2CCCO2)c1 (centres undefined)	19*	2	-2	3	3	-3
COc1ccccc1-c1ccc(OCCCN2CCC(C(O)(c3ccccc3)c3ccccc3)CC2)cc1	7	-4	23	2	/	/
Cc1c(NC(=S)NC(=O)C(c2ccccc2)c2ccccc2)cccc1C(=O)O	17*	-1	4	2	-1	-4
O=C1CCc2ccccc2N1Cc1ccccc1	18*	-1	-3	7	2	0
CCOC(=O)c1cnc(SCC(=O)OCC(=O)NC2CCS(=O)(=O)C2)nc1N (centres undefined)	18*	-1	6	-3	-2	-5
